Series [1] concerns Plasmodium falciparum. In words: Antimalarial activity against drug-resistant Plasmodium falciparum TM90C2A. It is filed as functional, organism-based.
Series [2] deals with Plasmodium falciparum. The series can be described thus: Antimalarial activity against drug-resistant Plasmodium falciparum D6 infected in Aotus lemurinus lemurinus monkey. It is filed as functional, organism-based.
Series [3] concerns Plasmodium falciparum. The series can be described thus: Antimalarial activity against drug-resistant Plasmodium falciparum TM91C235. The class given is functional, organism-based.
Series [4] concerns Plasmodium falciparum. The series can be described thus: Antimalarial activity against drug-resistant Plasmodium falciparum W2. The class given is functional, organism-based.
For series [5], the system named is Mus musculus. The series can be described thus: AUC in ICR mouse at 50 mg/kg/day, sc assessed as metabolite W308393 level by LC/MS analysis. The class given is ADME, organism-based, Plasma. Set-up: route subcutaneous. The note with it: in vivo. Put shortly:
(§1)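 Male ICR mice, 8 weeks old, got one 50 mg/kg dose either orally or subcutaneously, with three groups of six mice per route. One mouse per group was killed at 15, 30 and 60 min and at 3, 6 and 24 h. Plasma was deproteinized with 2 volumes of acetonitrile and analysed by LC-MS/MS on a C18 column against 0–500 ng/ml standards, with parent and acid metabolite measured in the same sample. Each six-mouse group was treated as one "animal" and fitted to a two-compartment model. AUC was taken by the linear trapezoidal rule extrapolated to infinity, and Cmax and Tmax were read per "animal".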

For series [6], the system named is Mus musculus. In words: AUC in ICR mouse at 50 mg/kg/day, po assessed as metabolite W308393 level by LC/MS analysis. It is filed as ADME, organism-based, Plasma. The note with it: in vivo. Set-up: route oral. Put shortly: as §1
Series [7] in a line: Cytotoxicity against mouse RAW264.7 cells by MTT assay. The class given is cell-based. The settings on record: read-out: LD50 (the source's name). Put shortly: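 LC50 in RAW macrophages was determined by MTT assay, given as the mean of 2–4 experiments with range. Selectivity index = RAW LC50 / lowest P. falciparum IC50.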
For series [8], the system named is Plasmodium falciparum. The series can be described thus: Antimalarial activity against Plasmodium falciparum infected in mouse RAW264.7 cells. It is filed as functional, organism-based.
Series [9] in a line: Cytotoxicity against african green monkey Vero cells by MTT assay. The settings on record: chlorocebus sabaeus, read-out: LC50 (the source's name). It is filed as cell-based.
Series [10] is described as follows: Selectivity index, ratio of LC50 for mouse RAW264.7 cells to IC50 for Plasmodium falciparum. The settings on record: RAW264.7 cells.
The target in series [11] is T1, Histone deacetylase (Plasmodium falciparum 3D7) (UniProt Q7K6A1).
T1 sequence (whole entry): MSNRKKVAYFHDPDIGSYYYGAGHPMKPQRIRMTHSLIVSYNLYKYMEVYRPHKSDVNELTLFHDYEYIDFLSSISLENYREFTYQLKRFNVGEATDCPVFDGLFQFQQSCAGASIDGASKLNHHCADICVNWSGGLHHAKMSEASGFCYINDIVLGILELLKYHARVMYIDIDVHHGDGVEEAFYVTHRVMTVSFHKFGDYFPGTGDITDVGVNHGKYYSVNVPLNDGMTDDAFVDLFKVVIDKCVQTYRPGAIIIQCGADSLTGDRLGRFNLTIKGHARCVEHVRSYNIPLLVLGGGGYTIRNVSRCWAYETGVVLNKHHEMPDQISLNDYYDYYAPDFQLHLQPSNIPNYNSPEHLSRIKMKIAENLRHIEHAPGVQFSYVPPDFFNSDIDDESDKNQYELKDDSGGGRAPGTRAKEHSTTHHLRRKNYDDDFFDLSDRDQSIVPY
In words: Inhibition of Plasmodium falciparum 3D7 histone deacetylase infected in human erythrocytes assessed as alteration of histone H3 acetylation at 100 nM after 3.5 hrs by SDS-PAGE. It is filed as cell-based. Put shortly:
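About 3 × 10^9 erythrocytes infected with late-trophozoite P. falciparum 3D7 were exposed to compound or to DMSO vehicle for 3.5 h at 37°C, and an untreated sample was taken at the start. Histones were extracted, about 6 × 10^8 parasites were loaded per lane on SDS–15% PAGE, and loading was checked by silver stain. Western blots were probed with anti-tetraacetyl-H4 and anti-diacetyl-H3 antisera and detected by ECL.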

For series [12], the target named is T1, Histone deacetylase (Plasmodium falciparum 3D7). The series can be described thus: Inhibition of Plasmodium falciparum 3D7 histone deacetylase infected in human erythrocytes assessed as alteration of histone H3 acetylation at 1.8 to 1000 nM after 3.5 hrs by SDS-PAGE. The class given is cell-based. Put shortly:
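About 3 × 10^9 late-trophozoite 3D7-infected erythrocytes were incubated with compound or DMSO vehicle for 3.5 h at 37°C, with an untreated sample taken at the start. Histones (about 6 × 10^8 parasites per lane) were run on SDS–15% PAGE, with silver stain as the loading check. Western blots were probed with anti-(tetra)acetyl-H4 and anti-(di)acetyl-H3 antisera (1:2,000) and read by ECL.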

For series [13], the system named is Plasmodium falciparum. The series can be described thus: Antimalarial activity against Plasmodium falciparum at 1 nM after 48 hrs. The class given is functional, organism-based. Put shortly:
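P. falciparum-infected erythrocytes were exposed to 1 nM for 3.5 h, then washed and returned to culture. Growth was scored 48 h later relative to matched untreated controls.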

In series [14] the test system is Plasmodium falciparum. In words: Antimalarial activity against Plasmodium falciparum infected mouse assessed as reduction in parasitemia at 50 mg/kg, ip. It is filed as functional, organism-based. Set-up: dose 50 mg/kg.
The subject of series [15] is Plasmodium falciparum. The series can be described thus: Antimicrobial activity against Plasmodium falciparum. The class given is functional. Put shortly:
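Labeled-hypoxanthine growth inhibition assay against strains W2, D6, TM91C235 and TM90C2A, reporting IC50. Values are single determinations, or the mean of duplicates for some compounds against D6, W2 and C235. Mefloquine and chloroquine served as assay-validity controls.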

SMILES strings stand for the structures. ≈ marks a conversion by molar mass, not a printed value. Calls of active or inactive are those of the source. No cut-off for these calls is given here. Some results are limits rather than exact numbers.

For the molecule `Nc1ccc(-c2csc(NC(=O)CCCCCCC(=O)NO)n2)cc1`, the IC50 came out at 0.0099 µM in series [1], 0.0098 µM in series [2], 0.0196 µM in [3] and 0.0094 µM in series [4].

In the case of `CN(C)c1cccc(-c2csc(NC(=O)CCCCCCC(=O)NO)n2)c1`, the IC50 in [1] came to 0.0185 µM; in series [2], 0.0305 µM; in series [3], 0.0608 µM; in [4], 0.0357 µM.

With `Nc1ccccc1-c1csc(NC(=O)CCCCCCC(=O)NO)n1`, the IC50 in series [1] is 0.0303 µM; in series [2], 0.0342 µM; in series [3] it was 0.0419 µM; in series [4], 0.0387 µM.

In the case of `Cc1sc(NC(=O)CCCCCCC(=O)NO)nc1-c1cccc(N)c1`, the IC50 came to 0.004 µM in [1], 0.008 µM in series [2], 0.0061 µM in [3] and 0.0072 µM in series [4].

On to `COc1cccc(-c2csc(NC(=O)CCCCCCC(=O)NO)n2)c1`, for which the IC50 is 0.0103 µM in series [1], 0.0149 µM in series [2], 0.0062 µM in [3] and 0.0113 µM in [4].

For `O=C(CCCCCCC(=O)Nc1nc(-c2ccsc2)cs1)NO`, the IC50 came to 0.0074 µM in [1], 0.0075 µM in series [2], 0.0065 µM in series [3] and 0.017 µM in [4].

Take `Nc1cccc(-c2cc(C(=O)NCCCCCCC(=O)NO)no2)c1`: the IC50 in series [1] came out at 0.028 µM; in [2], 0.0332 µM; in [3], 0.0422 µM; in series [4], 0.0698 µM.

Take `Nc1cccc(-c2csc(NC(=O)CCCCCCC(=O)O)n2)c1`: the IC50 in series [1] is 1.4 µM; in series [2], more than 1.4 µM; in [3], more than 1.4 µM; in [4], more than 1.4 µM. Besides, the AUC was determined as 0.4 µg·h/mL in [5] and 0.478 µg·h/mL in series [6].

For the molecule `Nc1cccc(-c2csc(NC(=O)CCCCCC(=O)NO)n2)c1`, the IC50 came out at 0.0344 µM in series [1], 0.0127 µM in series [2], 0.0943 µM in [3] and 0.0158 µM in series [4].

`COc1ccc(-c2csc(NC(=O)CCCCCCC(=O)NO)n2)cc1N`: the concentration for half-maximal inhibition (IC50) in series [1] was found to be 0.001 µM; in [2], 0.0009 µM; in [8] it was 0.0009 µM; in series [3] it was 0.001 µM; in series [4], 0.0012 µM. Further, the CC50 in series [7] was determined as 3.2 µM; in series [9], 0.95 µM. Further, in series [10], the selectivity ratio was 3560.

Take `CC(/C=C/C(=O)NO)=C\[C@@H](C)C(=O)c1ccc(N(C)C)cc1`: the inhibition result in series [11] is “Active”.

As for `O=C(CCCCCCC(=O)Nc1nc(-c2ccc3ccccc3c2)cs1)NO`, the IC50 in series [1] was 0.0059 µM; in [2] it was 0.0033 µM; in series [3], 0.0031 µM; in [4], 0.0064 µM.

For `O=C(CCCCCCC(=O)Nc1nc(-c2cccc(O)c2)cs1)NO`, the IC50 amounted to 0.0016 µM in series [1], 0.0027 µM in series [2], 0.0017 µM in series [3] and 0.0027 µM in [4].

Turning to `Nc1cc(-c2csc(NC(=O)CCCCCCC(=O)NO)n2)ccc1F`, the IC50 amounted to 0.0038 µM in [1], 0.0051 µM in series [2], 0.0024 µM in series [3] and 0.005 µM in series [4].

`CN(CCO)c1ccc(-c2csc(NC(=O)CCCCCCC(=O)NO)n2)cc1N`: the IC50 in series [1] was 0.0009 µM; in series [2] it was 0.0008 µM; in series [8], 0.00081 µM; in series [3] it was 0.001 µM; in [4], 0.001 µM. The CC50 worked out at 0.54 µM in [7] and 0.95 µM in [9]. The selectivity ratio in series [10] amounted to 670.

Take `[N-]=[N+]=Nc1cccc(-c2csc(NC(=O)CCCCCCC(=O)NO)n2)c1`: the IC50 is 0.0088 µM in series [1], 0.0097 µM in series [2], 0.0193 µM in series [3] and 0.0178 µM in series [4].

With `O=C(CCCCCCC(=O)Nc1nc(-c2ccccc2)cs1)NO`, the 50% inhibitory concentration (IC50) in [1] is 0.0088 µM; in series [2], 0.0118 µM; in series [3], 0.0167 µM; in [4], 0.0134 µM.

Consider `Nc1cc(-c2csc(NC(=O)CCCCCCC(=O)NO)n2)ccc1Cl`, for which the IC50 in series [1] came to 0.0016 µM; in [2], 0.0017 µM; in series [3], 0.0014 µM; in series [4], 0.0017 µM.

As for `C[C@@H]1CC[C@H]2[C@@H](C)C(=O)O[C@@H]3O[C@@]4(C)CC[C@@H]1[C@]32OO4`, the inhibition entry in series [12] is “inactive”. The result in series [13] was Active.

`O=C(CCCCCCC(=O)Nc1ccccc1)NO` [VORINOSTAT]: the CC50 in series [7] was 2.2 µM; in [9] it was 0.95 µM.

For the molecule `O=C(CCCCCCC(=O)Nc1nc(-c2cccc(F)c2)cs1)NO`, the 50% inhibitory concentration (IC50) turned out to be 0.0077 µM in series [1], 0.0118 µM in [2], 0.0158 µM in series [3] and 0.0142 µM in series [4].

Consider `Nc1cccc(-c2csc(C(=O)NCCCCCCC(=O)NO)n2)c1`, for which the IC50 is 0.0607 µM in [1], 0.0424 µM in [2], 0.171 µM in [3] and 0.0395 µM in series [4].

As for `CCC(=O)CCCCC[C@@H]1NC(=O)[C@H]2CCCCN2C(=O)[C@H]([C@@H](C)CC)NC(=O)[C@H](Cc2cn(OC)c3ccccc23)NC1=O` [APICIDIN], the outcome in series [14] was Active. The MIC in series [15] is 0.125 mg/L (≈ 0.2 µM).

Regarding `Nc1cccc(-c2csc(NC(=O)CCCCc3cc(C(=O)NO)no3)n2)c1`, the IC50 in series [1] amounted to 0.0797 µM; in series [2], 0.0585 µM; in [3] it was 0.15 µM; in [4] it was 0.0721 µM.

Regarding `Cc1cccc(-c2csc(NC(=O)CCCCCCC(=O)NO)n2)c1`, the IC50 in [1] stood at 0.006 µM; in series [2], 0.0039 µM; in series [3], 0.0036 µM; in series [4] it was 0.0075 µM.

The record behind these values is ChEMBL document CHEMBL1629555, “Antimalarial activity of phenylthiazolyl-bearing hydroxamate-based histone deacetylase inhibitors” (Antimicrob Agents Chemother, 2008).
